The source made the active and inactive calls. No cut-off for these calls is given here.
Columns and labels:
HCC 2998 = assay: Growth inhibition of human HCC2998 cells after 24 hrs by MTT assay; type: functional; details: HCC 2998, 24 h
MCF7 [1] = assay: Cell cycle arrest in human MCF7 cells assessed as accumulation at S phase at 4 uM after 24 hrs using propidium iodide staining by flow cytometry; type: functional
Method in brief: (§1)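 MCF-7 cells were grown in DMEM with 10% fetal calf serum, penicillin and streptomycin, at 37 °C in 5% CO2. They were treated for 24 h at 2 and 4 µM, with DMSO-treated cells as controls. Cells were trypsinised, fixed in ice-cold 70% ethanol at 4 °C for 30 min, and RNaseA-treated at 37 °C for 30 min. Phases were read by flow cytometry.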

[2] = Growth inhibition of human […] cells after 24 hrs by MTT assay; type: functional
HT-29 = assay: Growth inhibition of human HT-29 cells after 24 hrs by MTT assay; type: functional; details: HT-29, 24 h
K562 = assay: Growth inhibition of human K562 cells after 24 hrs by MTT assay; type: functional; details: K562, 24 h
RXF 393 = assay: Growth inhibition of human RXF393 cells after 24 hrs by MTT assay; type: functional; details: RXF 393, 24 h
SK-MEL-2 = assay: Growth inhibition of human SK-MEL-2 cells after 24 hrs by MTT assay; type: functional; details: SK-MEL-2, 24 h
HL-60(TB) = assay: Growth inhibition of human HL-60(TB) cells after 24 hrs by MTT assay; type: functional; details: HL-60, 24 h
MOLT-4 = assay: Growth inhibition of human MOLT4 cells after 24 hrs by MTT assay; type: functional; details: MOLT-4, 24 h
MCF7 [3] = assay: Cell cycle arrest in human MCF7 cells assessed as accumulation at G2/M phase at 4 uM after 24 hrs using propidium iodide staining by flow cytometry; type: functional; method in brief: as §1
SNB-75 = assay: Growth inhibition of human SNB75 cells after 24 hrs by MTT assay; type: functional; details: SNB-75, 24 h
OVCAR-3 = assay: Growth inhibition of human OVCAR-3 cells after 24 hrs by MTT assay; type: functional; details: OVCAR-3, 24 h
HCT-15 = assay: Growth inhibition of human HCT15 cells after 24 hrs by MTT assay; type: functional; details: HCT-15, 24 h
NCI-H23 = assay: Growth inhibition of human NCI-H23 cells after 24 hrs by MTT assay; type: functional; details: NCI-H23, 24 h
MCF7 [4] = assay: Cell cycle arrest in human MCF7 cells assessed as accumulation at G0 phase at 4 uM after 24 hrs using propidium iodide staining by flow cytometry; type: functional; method in brief: as §1
NCI-H522 = assay: Growth inhibition of human NCI-H522 cells after 24 hrs by MTT assay; type: functional; details: NCI-H522, 24 h
MCF7 [5] = assay: Cell cycle arrest in human MCF7 cells assessed as accumulation at G2/M phase at 2 uM after 24 hrs using propidium iodide staining by flow cytometry; type: functional; method in brief: as §1
HOP-92 = assay: Growth inhibition of human HOP92 cells after 24 hrs by MTT assay; type: functional; details: HOP-92, 24 h
MCF7 [6] = assay: Increase of cytosolic cytochrome c level in human MCF7 cells at 2 uM after 24 hrs by Western blot analysis; type: functional, cell-based
Method in brief: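 MCF-7 cells were grown in DMEM with 10% FCS and penicillin/streptomycin at 37 °C in 5% CO2, then treated for 24 h. Cells were lysed in ice-cold RIPA buffer with protease inhibitors and NaF. Protein was measured by Bradford assay, and 30 µg per lane was run on 12% SDS-PAGE and transferred to PVDF. Antibody steps: primary at 4 °C overnight, HRP secondary 1:2000, chemiluminescent detection.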

BT-549 = assay: Growth inhibition of human BT549 cells after 24 hrs by MTT assay; type: functional; details: BT-549, 24 h
Nucleic Acid = assay: Inhibition of Escherichia coli pBR322 DNA cleavage after 16 hrs by RED100-restriction endonuclease digestion assay; type: nucleic-acid assay
Method in brief: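 pBR322 DNA was preincubated with compound at final 2, 4, 8, 16 and 32 µM for 16 h at 37 °C. BamHI (10 U/µl) in BamHI buffer was then added for 2 h at 37 °C. Products were separated on agarose in 0.5× Tris–acetate EDTA at 80 V for 1 h and stained with ethidium bromide. Cut and uncut DNA served as controls.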

MCF7 [7] = assay: Cell cycle arrest in human MCF7 cells assessed as accumulation at G1 phase at 4 uM after 24 hrs using propidium iodide staining by flow cytometry; type: functional; method in brief: as §1
DU-145 = assay: Growth inhibition of human DU145 cells after 24 hrs by MTT assay; type: functional; details: DU-145, 24 h
T47D = assay: Growth inhibition of human T47D cells after 24 hrs by MTT assay; type: functional
Malme-3M = assay: Growth inhibition of human MALME-3M cells after 24 hrs by MTT assay; type: functional
A498 = assay: Growth inhibition of human A498 cells after 24 hrs by MTT assay; type: functional; details: A498, 24 h
MCF7 [8] = assay: Cytotoxicity against human MCF7 cells at 2 uM after 24 hrs by MTT assay relative to control; type: functional
Method in brief: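 MCF-7 cells were seeded at 10,000 cells/well in DMEM with 10% fetal calf serum. They were exposed to 0.5, 1, 2 and 4 µM for 24 h. MTT reduction to formazan was read at 570 nm, with untreated controls taken as 100% viability. DMSO-treated cells served as an additional control.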

MDA-MB-435 = assay: Growth inhibition of human MDA-MB-435 cells after 24 hrs by MTT assay; type: functional; details: MDA-MB-435, 24 h
KM12 = assay: Growth inhibition of human KM12 cells after 24 hrs by MTT assay; type: functional; details: KM12, 24 h
A549 = assay: Growth inhibition of human A549 cells after 24 hrs by MTT assay; type: functional; details: A549, 24 h
TK-10 = assay: Growth inhibition of human TK10 cells after 24 hrs by MTT assay; type: functional; details: TK-10, 24 h
HOP-62 = assay: Growth inhibition of human HOP62 cells after 24 hrs by MTT assay; type: functional; details: HOP-62, 24 h
NCI-H226 = assay: Growth inhibition of human NCI-H226 cells after 24 hrs by MTT assay; type: functional; details: NCI-H226, 24 h
UACC-257 = assay: Growth inhibition of human UACC257 cells after 24 hrs by MTT assay; type: functional; details: UACC-257, 24 h
SF-539 = assay: Growth inhibition of human SF539 cells after 24 hrs by MTT assay; type: functional; details: SF-539, 24 h
LOX IMVI = assay: Growth inhibition of human LOXIMVI cells after 24 hrs by MTT assay; type: functional
MCF7 [9] = assay: Cell cycle arrest in human MCF7 cells assessed as accumulation at G1 phase at 2 uM after 24 hrs using propidium iodide staining by flow cytometry; type: functional; method in brief: as §1
MCF7 [10] = assay: Induction of apoptosis in human MCF7 cells assessed as increase of caspase 8 activation at 2 uM after 1 hr by […] method; type: functional, cell-based
Method in brief: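 Colorimetric caspase-8 kit on lysates of treated MCF-7 cells. The IETD-pNA substrate was incubated with cell lysate at 37 °C for 1 h, and absorbance was read at 405 nm. Untreated cells served as the control.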

In the case of COc1cc2c(cc1OCCCOc1ccc(-c3cc4ccccc4c4ccccc34)cc1)N=C[C@@H]1CCCN1C2=O, the GI50 (HCC 2998) was 1210 nM, the Activity (MCF7 [1]) was 13.05% and the GI50 [2] was 190 nM. For the same compound, the GI50 (HT-29) was 890 nM, the GI50 (K562) was 270 nM and the GI50 (RXF 393) was 240 nM. The GI50 (SK-MEL-2) was 40 nM, the GI50 (HL-60(TB)) was 170 nM and the GI50 (MOLT-4) was 180 nM. It also gave an Activity (MCF7 [3]) of 3.94%, a GI50 (SNB-75) of 210 nM and a GI50 (OVCAR-3) of 250 nM. For the same compound, the GI50 (HCT-15) was 1180 nM, the GI50 (NCI-H23) was 1410 nM and the Activity (MCF7 [4]) was 8.35%. For the same compound, the GI50 (NCI-H522) was 120 nM, the Activity (MCF7 [5]) was 10.7% and the GI50 (HOP-92) was 360 nM. The Activity (MCF7 [6]) was “Active”, the GI50 (BT-549) was 270 nM and the inhibition (Nucleic Acid) was “Dose-dependent effect”. It also gave an Activity (MCF7 [7]) of 75.33%, a GI50 (DU-145) of 400 nM and a GI50 (T47D) of 80 nM. The GI50 (Malme-3M) was 1590 nM, the GI50 (A498) was 690 nM and the Activity (MCF7 [8]) was “<=50%”. For the same compound, the GI50 (MDA-MB-435) was 240 nM, the GI50 (KM12) was 780 nM and the GI50 (A549) was 720 nM. It also gave a GI50 (TK-10) of 600 nM, a GI50 (HOP-62) of 1000 nM and a GI50 (NCI-H226) of 1170 nM. For the same compound, the GI50 (UACC-257) was 1360 nM, the GI50 (SF-539) was 1760 nM and the GI50 (LOX IMVI) was 1020 nM. The Activity (MCF7 [9]) was 68.99% and the Activity (MCF7 [10]) was “Active”.

— ChEMBL document CHEMBL1165860, “Synthesis and potential cytotoxic activity of new phenanthrylphenol-pyrrolobenzodiazepines” (2010)
